Measurements as given in ChEMBL document CHEMBL1129476, “In vivo activity and hydrophobicity of cytostatic aziridinyl quinones” (J Med Chem, 1996).

Key:
[1] = Electrochemically observed pKa (pKred) of aziridines; assay type: physicochemical; settings: read-out: pKred
[2] = E1/2 for the half-wave potential at pH=7.0 in V57; assay type: ADME
[3] = Observed rate of hydrolysis (logKobs) (pH=4.0); assay type: ADME
In short: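 Hydrolysis followed by cyclic voltammetry at 20 °C in deaerated 0.1 M acetate buffers (pH 5.0–3.5) or 0.02 M NaH2PO4 (pH 3.5, 3.0), ionic strength 0.1 M (NaNO3). Decrease of the parent cathodic peak tracked over time. Pseudo-first-order kobs from linear regression of log concentration versus time.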

[4] = system: L1210; assay: log 1/D125 for the dose (mmol/kg) to give 125%T/C ratio (L1210) in vivo; assay type: functional, Mus musculus
[5] = log 1/LD50 for LD50 (mmol/kg); assay type: ADME
[6] = system: B16; assay: log 1/D125 or the dose (mmol/kg) to give 125%T/C ratio (B16) in vivo; assay type: functional, Mus musculus
[7] = Partition coefficient (logP); assay type: physicochemical; settings: octanol/water
In short: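 Micro shake-flask: buffered aqueous compound solution (pH 6.50) shaken with an equal volume of water-saturated 1-octanol at room temperature, 3 × 120 s. Centrifuged 14000g, 15 min. Aqueous phase analysed by RP-HPLC against the unshaken solution (methanol 30, 50 or 70 wt%, 1.0 mL/min, UV 254 nm). Run in duplicate, or quadruplicate if needed.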

[8] = HPLC capacity factor (logK); assay type: ADME
[9] = system: L1210; assay: log 1/ID75 for the in vitro clonogenic L1210 assay with ID75 in umol/L; assay type: functional, Mus musculus
[10] = system: Fungi; assay: (§1) log 1/MIC for fungi in mmol/L; assay type: functional
[11] = log 1/anion production.; assay type: functional
[12] = system: Nucleic Acid; assay: (§2) DNA cross link ratio at pH=5.0 and 50 umol/L compound; assay type: functional
[13] = log KGSH for the rate k of glutathione (GSH) consumption in 1/s; assay type: functional
[14] = as §2; assay type: functional
[15] = as §1; assay type: functional

Compound | pKa [1] | E 1/2 [2] | Log Kobs [3] | Log 1/D125 (L1210) (mM kg-1) [4] | Log 1/LD50 (mM kg-1) [5] | Log 1/D125 (mM kg-1) [6] | logP [7] | Log K [8] | Log 1/ID75 (uM L-1) [9] | Log 1/MIC (mM L-1) [10] | Log 1/conc (mM min-1 L-1) [11] | DNA cross-link ratio [12] | Log k GSH (s-1) [13] | lnK [14] | Log 1/MIC (mM L-1) [15]
CC1=C(N2CC2C)C(=O)C(C)=C(N2CC2C)C1=O (centres undefined) | 8.6 | -0.187 | -2.61 | 1.47 | 1.4 | 2.27 |  |  |  |  |  |  |  |  | 
C/N=C1\C=C(O)c2ccccc2C1=O |  |  |  |  |  |  | 1.74 | 0.279 |  |  |  |  |  |  | 
CC1=C(N2CC2)C(=O)C(Br)=C(N2CC2)C1=O | 8.7 | -0.185 | -4.45 |  | 1.44 | 2.09 |  | 0.279 | 2.76 | 1.45 | 2.45 |  |  |  | 
O=C1C=C(N2CC2)C(=O)C=C1N1CC1 | 7.5 | -0.105 | -2.57 | 2.77 | 1.8 | 3.16 | 0.18 |  | 1.68 | 2.58 | 2.09 | 0.29 | -3.24 |  | 
O=C1C=C(N2CC2)C(=O)C(N2CC2)=C1N1CC1 [TRIAZIQUONE] | 8 | -0.171 | -2.85 | 3.52 | 2.66 | 3.8 | 0.13 |  | 2.72 | 1.06 | 1.32 |  | -3.14 |  | 
O=C1/C(=N/CCO)C=C(O)c2ccccc21 |  |  |  |  |  |  | 1.23 | -0.005 |  |  |  |  |  |  | 
CCC1=C(N2CC2)C(=O)C(Br)=C(N2CC2)C1=O | 8.8 | -0.21 | -4.3 | 1.41 | 1.39 | 2.6 |  |  | 2.82 | 1.57 | 2.42 | 0.15 | -3 |  | 
O=C1C=C(Cl)C(=O)c2ccccc21 |  |  |  |  |  |  | 2.15 | 0.659 |  |  |  |  |  |  | 
CC1=C(N2CC2C)C(=O)C(CCOC(N)=O)=C(N2CC2C)C1=O (centres undefined) | 9.7 | -0.235 | -3.67 | 1.89 |  | 2.31 |  |  |  |  | 0.56 | 0.13 |  |  | 
CC1=C(N2CC2)C(=O)C(CCO)=C(N2CC2)C1=O | 8.6 |  | -4 | 3.37 | 1.39 | 3.6 | 0.18 |  | 1.51 | 0.44 | 0.95 |  |  |  | 
COC(COC(N)=O)C1=C(N2CC2)C(=O)C(C)=C(N2CC2)C1=O (centres undefined) [CARBOQUONE] | 8.6 | -0.182 | -3.65 | 3.21 | 1.73 | 3.32 | -0.15 | -0.438 | 1.05 | -1.19 | 0.57 | 0.26 | -5.15 |  | 
NC(=O)OCCC1=C(N2CC2)C(=O)C(Br)=C(N2CC2)C1=O | 8.9 | -0.201 | -4.49 | 2 | 1.05 | 2.68 |  |  | 2.45 | 0.25 | 2.48 |  | -3.6 |  | 
CC1CN1C1=C(F)C(=O)C(N2CC2C)=C(F)C1=O (centres undefined) | 7.9 | -0.093 |  |  | 1.5 |  |  | 0.444 | 1.49 | 1.5 | 1.77 |  |  |  | 
O=C1C(F)=C(N2CC2)C(=O)C(N2CC2)=C1N1CC1 | 7.8 | -0.171 | -3.75 | 1.95 | 1.62 |  |  |  | 2.32 | 1.79 | 1.72 | 0.17 | -2.24 |  | 
CCOC(=O)NC1=C(N2CC2C)C(=O)C(NC(=O)OCC)=C(N2CC2C)C1=O (centres undefined) | 8.5 | -0.145 | -3.57 | 1.59 | 0.69 | 1.94 |  |  |  |  | 1.26 | 0.02 |  |  | 
CCOC(=O)NC1=C(N2CC2)C(=O)C(NC(=O)OCC)=C(N2CC2)C1=O [DIAZIQUONE] | 8.3 | -0.149 | -4.25 | 2.26 | 1.54 | 2.32 | 0.04 | -0.48 | -0.57 | -0.29 | 1.56 | 0.14 | -4.64 |  | 
CCC1=C(N2CC2)C(=O)C(C)=C(N2CC2)C1=O | 8.7 | -0.227 | -3.59 |  | 1.46 | 3.25 |  | 0.291 |  | 0.77 | 0.87 | 0.23 | -5 |  | 
CC1CN1C1=C(F)C(=O)C(N2CC2C)=C(N2CC2C)C1=O (centres undefined) | 8.2 | -0.195 |  |  | 1.45 |  |  |  | 2.01 | 1.18 |  |  |  |  | 
CC1=C(N2C(C)C2C)C(=O)C(Br)=C(N2C(C)C2C)C1=O (centres undefined) |  |  | -1.15 | 0.69 | 0.63 |  |  |  |  |  |  |  |  |  | 
CC1CN1C1=CC(=O)C(N2CC2C)=CC1=O (centres undefined) | 8.1 | -0.115 | -1.55 | 1.64 | 1.16 | 2.12 |  | 0.152 | 1.03 | 0.44 | 1.75 |  |  |  | 
O=C1C(F)=C(N2CC2)C(=O)C(F)=C1N1CC1 | 7.2 | -0.087 | -4.03 |  |  |  |  |  |  | 1.75 | 1.72 |  | -2.21 |  | 
CC1=C(C)C(=O)C(C)=C(C)C1=O [DUROQUINONE] |  |  |  |  |  |  | 2.12 | 0.776 |  |  |  |  |  |  | 
CC1=C(N2CC2)C(=O)C(CCOC(N)=O)=C(N2CC2)C1=O | 8.9 | -0.213 | -4.05 | 2.86 | 1.99 | 3.49 |  |  | 1.82 |  | 1.02 | 0.27 | -4.92 |  | 
CC1=C(N2CC2C)C(=O)C(Br)=C(N2CC2C)C1=O (centres undefined) | 9.2 | -0.194 | -3.85 | 1.79 | 1.59 | 1.71 |  |  | 2.66 | 1.01 | 2.5 |  |  | 0.03 | 
CC1=CC(=O)C=CC1=O [Cresoquinone] |  |  |  |  |  |  | 0.73 |  |  |  |  |  |  |  | 
O=C1C(Br)=C(N2CC2)C(=O)C(Br)=C1N1CC1 |  |  | -4.7 |  |  |  |  | 0.474 | 0.35 |  | 2.87 |  |  |  | 1.54
C/N=C1C(O)=C(N2CC2)/C(=N\C)C(O)=C\1N1CC1 | 8.5 | -0.415 |  | 2.49 |  | 3.14 | 0.13 |  | 0.32 |  |  |  |  |  | 
NC1=CC(=O)c2ccccc2C1=O |  |  |  |  |  |  | 1.88 | 0.129 |  |  |  |  |  |  | 
C/N=C1C=C(O)/C(=N/C)C=C/1O |  |  |  |  |  |  | 0.34 | -0.611 |  |  |  |  |  |  | 
